Calls of active or inactive are those of the source. The calls are words filed in the database; no cut-off is given here.
Assays:
Staphylococcus aureus [1] = assay: Antibacterial activity against Staphylococcus aureus KCTC 209 after 20 hrs by twofold serial dilution technique; assay type: functional; conditions: KCTC 209, 20 h
Procedure, shortened: (§1)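 Inoculum was 10⁵ CFU/mL. MIC was read after 20 h at 37 °C. The MRSA and QRSA strains were multidrug-resistant clinical isolates. Oxacillin and norfloxacin served as positive controls.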

Streptococcus mutans [2] = assay: Antibacterial activity against Streptococcus mutans KCTC 3065 at 64 ug/ml; assay type: functional, organism-based
Escherichia coli [3] = assay: Antibacterial activity against Escherichia coli 1356 after 20 hrs by twofold serial dilution technique; assay type: functional; conditions: Escherichia coli, 1356, 20 h; procedure, shortened: as §1
Staphylococcus aureus [4] = assay: Antibacterial activity against Staphylococcus aureus KCTC 209 at 64 ug/ml; assay type: functional, organism-based
Staphylococcus aureus [5] = assay: Antibacterial activity against Staphylococcus aureus RN 4220 after 20 hrs by twofold serial dilution technique; assay type: functional; conditions: RN 4220, 20 h; procedure, shortened: as §1
Escherichia coli [6] = assay: Antibacterial activity against Escherichia coli 1924 after 20 hrs by twofold serial dilution technique; assay type: functional; conditions: Escherichia coli, 1924, 20 h; procedure, shortened: as §1
Staphylococcus aureus [7] = assay: Antibacterial activity against Staphylococcus aureus KCTC 503 after 20 hrs by twofold serial dilution technique; assay type: functional; conditions: KCTC 503, 20 h; procedure, shortened: as §1
Escherichia coli [8] = assay: Antibacterial activity against Escherichia coli 1924 at 64 ug/ml; assay type: functional, organism-based
Streptococcus mutans [9] = assay: Antibacterial activity against Streptococcus mutans KCTC 3289 at 64 ug/ml; assay type: functional, organism-based
Staphylococcus aureus [10] = assay: Antibacterial activity against Staphylococcus aureus KCTC 503 at 64 ug/ml; assay type: functional, organism-based
Streptococcus mutans [11] = assay: Antibacterial activity against Streptococcus mutans KCTC 3289 after 20 hrs by twofold serial dilution technique; assay type: functional; conditions: KCTC 3289, 20 h
Procedure, shortened: (§2)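 Inoculum was 10⁵ CFU/mL, and MIC was read after incubation at 37 °C for 20 h. Oxacillin and norfloxacin were the positive controls.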

Streptococcus mutans [12] = assay: Antibacterial activity against Streptococcus mutans KCTC 3065 after 20 hrs by twofold serial dilution technique; assay type: functional; conditions: KCTC 3065, 20 h; procedure, shortened: as §2
Staphylococcus aureus [13] = assay: Antibacterial activity against Staphylococcus aureus RN 4220 at 64 ug/ml; assay type: functional, organism-based
Escherichia coli [14] = assay: Antibacterial activity against Escherichia coli 1356 at 64 ug/ml; assay type: functional, organism-based

O=C(O)CN1C(=O)/C(=C\c2ccc(/C=C/C(=O)c3ccccc3Cl)cc2)SC1=S
MIC (Staphylococcus aureus [1]): > 64 mg/L
Activity (Streptococcus mutans [2]): inactive
MIC (Escherichia coli [3]): > 64 mg/L
Activity (Staphylococcus aureus [4]): inactive
MIC (Staphylococcus aureus [5]): > 64 mg/L
MIC (Escherichia coli [6]): > 64 mg/L
MIC (Staphylococcus aureus [7]): > 64 mg/L
Activity (Escherichia coli [8]): inactive
Activity (Streptococcus mutans [9]): inactive
Activity (Staphylococcus aureus [10]): inactive
MIC (Streptococcus mutans [11]): > 64 mg/L
MIC (Streptococcus mutans [12]): > 64 mg/L
Activity (Staphylococcus aureus [13]): inactive
Activity (Escherichia coli [14]): inactive

— ChEMBL document CHEMBL1629475, “Synthesis of new chalcone derivatives containing a rhodanine-3-acetic acid moiety with potential anti-bacterial activity” (2010)
